In publication PMC8006165 (ACS Central Science, 2021):
“And” between values parts separate entries of the source, which are not always exact repeats. Identical values can stand only once.

Experiments:
[1] = biological target: T1, SeYihT (Salmonella enterica, UniProt Q9L7R9); assay: X-ray structure, in-crystal cleavage of SFP; assay type: binding; conditions: covalent Schiff base with Lys193
T1 sequence (Q9L7R9 1-292): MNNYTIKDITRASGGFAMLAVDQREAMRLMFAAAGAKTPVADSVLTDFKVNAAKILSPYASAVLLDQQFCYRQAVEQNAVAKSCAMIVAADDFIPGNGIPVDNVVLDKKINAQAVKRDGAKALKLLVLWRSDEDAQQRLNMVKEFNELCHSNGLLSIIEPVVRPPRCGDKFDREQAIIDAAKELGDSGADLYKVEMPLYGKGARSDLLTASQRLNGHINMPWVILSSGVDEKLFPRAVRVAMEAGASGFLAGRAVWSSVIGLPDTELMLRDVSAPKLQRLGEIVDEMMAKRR

[2] = biological target: T2, EcYihV (Escherichia coli, UniProt P32143); assay: SFP production, HPLC-MS/MS; assay type: biochemical; conditions: substrate inhibition; 1.0 mM ATP; pH 7.5, 5 mM MgCl2, 30 °C; no additive
T2 sequence (P32143 1-298): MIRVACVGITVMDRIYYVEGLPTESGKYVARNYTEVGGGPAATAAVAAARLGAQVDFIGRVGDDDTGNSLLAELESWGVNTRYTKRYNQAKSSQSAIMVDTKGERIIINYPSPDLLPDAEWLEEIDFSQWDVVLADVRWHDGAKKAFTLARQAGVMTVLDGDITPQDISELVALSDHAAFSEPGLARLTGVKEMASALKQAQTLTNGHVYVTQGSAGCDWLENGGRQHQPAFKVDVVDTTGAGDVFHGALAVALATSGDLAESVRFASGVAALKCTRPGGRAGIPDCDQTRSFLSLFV
Method in brief: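 Recombinant E. coli YihV (36.6 nM) phosphorylating chemically synthesized sulfofructose (SF) to SFP. […] SFP formation was quantified by HPLC-MS/MS on a ZIC-HILIC column. Rates across SF concentrations were fitted to a substrate inhibition kinetic model.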

[3] = biological target: T2, EcYihV; assay: X-ray structure of cocrystal; assay type: binding; conditions: with Mg; open and closed subunits
[4] = biological target: T2, EcYihV; assay: effect of additive on SF phosphorylation, HPLC-MS/MS; assay type: biochemical; conditions: 1.0 mM ATP, varied SF, pH 7.5, 30 °C, activator
[5] = biological target: Salmonella enterica YihS (SQ-SF isomerase), as measured by SEC-MALS (Salmonella enterica) (UniProt Q8ZKT7); assay: SEC-MALS
[6] = substrate: Nc1ncnc2c1ncn2[C@@H]1O[C@H](COP(=O)(O)OP(=O)(O)OP(=O)(O)O)[C@@H](O)[C@H]1O; assay: purified protein; conditions: 1.0 mM SF, 25 mM BTP pH 7.5, 25 mM KCl, 5 mM MgCl2, 30 °C
[7] = biological target: the molecule itself; assay: SEC-MALS
[8] = substrate: O=C(COP(=O)(O)O)[C@@H](O)[C@H](O)[C@H](O)CS(=O)(=O)O; assay: purified protein; conditions: SFP to SLA and DHAP

O=C(CO)COP(=O)(O)O [DHAP]
X-ray structure, in-crystal cleavage of SFP [1]: a new Schiff base formed with a DHAP molecule could be modeled

O=S(=O)(O)C[C@H]1OC(O)(CO)[C@@H](O)[C@@H]1O (some centres unmarked) [SF, 6-deoxy-6-sulfofructose]
KI [2]: 8.5 ± 2.8 mM

Nc1ncnc2c1ncn2[C@@H]1O[C@H](COP(=O)(O)OP(=O)(O)NP(=O)(O)O)[C@@H](O)[C@H]1O [AMPPNP]
X-ray structure of cocrystal [3]: AMPPNP resulted in the EcYihV·AMPPNP·Mg complex showing a surface-accessible nucleotide binding site

O=P(O)(O)OC[C@H]1OC(O)(COP(=O)(O)O)[C@@H](O)[C@@H]1O (some centres unmarked) [FBP]
effect of additive on SF phosphorylation, HPLC-MS/MS ([4]; 10 mM FBP): by F6P, FBP, PEP, and citrate (through effects on kcat/KM)

Salmonella enterica YihS (SQ-SF isomerase), as measured by SEC-MALS (from UniProt Q8ZKT7 2-413) (enzyme)
stoichiometry N [5]: 6

C=C(OP(=O)(O)O)C(=O)O [PEP]
effect of additive on SF phosphorylation, HPLC-MS/MS ([4]; 10 mM PEP): by F6P, FBP, PEP, and citrate (through effects on kcat/KM)

B1: E. coli YihV (sulfofructose kinase) (enzyme, UniProt P32143 1-298, looked up)
chain: MIRVACVGITVMDRIYYVEGLPTESGKYVARNYTEVGGGPAATAAVAAARLGAQVDFIGRVGDDDTGNSLLAELESWGVNTRYTKRYNQAKSSQSAIMVDTKGERIIINYPSPDLLPDAEWLEEIDFSQWDVVLADVRWHDGAKKAFTLARQAGVMTVLDGDITPQDISELVALSDHAAFSEPGLARLTGVKEMASALKQAQTLTNGHVYVTQGSAGCDWLENGGRQHQPAFKVDVVDTTGAGDVFHGALAVALATSGDLAESVRFASGVAALKCTRPGGRAGIPDCDQTRSFLSLFV
Km [6]: 1000 ± 200 µM | kcat [6]: 3.1 s⁻¹ | kcat/Km [6]: 3200 M⁻¹ s⁻¹ | stoichiometry N [7]: 2 and 4

B2: Salmonella enterica YihT (sulfofructose-1-phosphate aldolase) (enzyme, UniProt Q9L7R9 1-292, looked up)
chain: MNNYTIKDITRASGGFAMLAVDQREAMRLMFAAAGAKTPVADSVLTDFKVNAAKILSPYASAVLLDQQFCYRQAVEQNAVAKSCAMIVAADDFIPGNGIPVDNVVLDKKINAQAVKRDGAKALKLLVLWRSDEDAQQRLNMVKEFNELCHSNGLLSIIEPVVRPPRCGDKFDREQAIIDAAKELGDSGADLYKVEMPLYGKGARSDLLTASQRLNGHINMPWVILSSGVDEKLFPRAVRVAMEAGASGFLAGRAVWSSVIGLPDTELMLRDVSAPKLQRLGEIVDEMMAKRR
Km [8]: 3570 ± 420 µM | kcat [8]: 47.7 ± 2.4 s⁻¹ | stoichiometry N [7]: 4

B3: E. coli YihT (sulfofructose-1-phosphate aldolase) (enzyme, UniProt P32141 1-292, looked up)
chain: MNKYTINDITRASGGFAMLAVDQREAMRMMFAAAGAPAPVADSVLTDFKVNAAKALSPYASAILVDQQFCYRQVVEQNAIAKSCAMIVAADEFIPGNGIPVDSVVIDRKINPLQIKQDGGKALKLLVLWRSDEDAQQRLDMVKEFNELCHSHGLVSIIEPVVRPPRRGDKFDREQAIIDAAKELGDSGADLYKVEMPLYGKGPQQELLCASQRLNDHINMPWVILSSGVDEKLFPRAVRVAMTAGASGFLAGRAVWASVVGLPDNELMLRDVCAPKLQQLGDIVDEMMAKRR
stoichiometry N [7]: 4
